Results reported in ChEMBL document CHEMBL4680195, “Negative allosteric modulators of the GluN2B NMDA receptor with phenylethylamine structure embedded in ring-expanded and ring-contracted scaffolds” (Eur J Med Chem, 2020).

Tests used:
[1] = molecular target: T1, Sigma intracellular receptor 2 (Rattus norvegicus, UniProt Q5U3Y7); assay: Displacement of [3H]DTG from sigma 2 receptor in rat liver membranes incubated for 120 mins by scintillation counting method; assay type: cell membranes, Membrane
T1 sequence (Q5U3Y7 whole entry): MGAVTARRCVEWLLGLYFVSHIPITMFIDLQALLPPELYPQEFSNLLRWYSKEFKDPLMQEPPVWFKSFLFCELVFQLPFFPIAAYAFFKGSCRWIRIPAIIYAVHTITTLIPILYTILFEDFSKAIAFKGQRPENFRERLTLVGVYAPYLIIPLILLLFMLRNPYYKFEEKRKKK

[2] = molecular target: Sigma non-opioid intracellular receptor 1 (Cavia porcellus, UniProt Q60492); assay: Displacement of [3H]-(+)-pentazocine from Sigma1 receptor in guinea pig cortex membranes incubated for 120 mins by scintillation counting method; assay type: cell membranes, Membrane
Sigma non-opioid intracellular receptor 1, sequence (Q60492 whole entry): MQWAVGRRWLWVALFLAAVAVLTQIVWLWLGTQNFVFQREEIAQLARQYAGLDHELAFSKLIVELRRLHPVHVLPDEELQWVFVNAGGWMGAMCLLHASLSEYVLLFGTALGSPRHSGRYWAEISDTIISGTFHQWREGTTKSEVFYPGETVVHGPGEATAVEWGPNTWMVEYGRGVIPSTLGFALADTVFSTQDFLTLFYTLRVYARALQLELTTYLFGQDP

[3] = molecular target: Glutamate receptor ionotropic, NMDA 2B (Homo sapiens, UniProt Q05586+Q13224); assay: Displacement of [3H]ifenprodil from human GluN2B expressed in mouse L(tk-) cell membranes co-expressing GluN1a incubated for 2 hrs by scintillation counting method; set-up: species or system L-M(TK-), Cell membrane
Glutamate receptor ionotropic, NMDA 2B, sequence (Q13224 whole entry, one chain of several): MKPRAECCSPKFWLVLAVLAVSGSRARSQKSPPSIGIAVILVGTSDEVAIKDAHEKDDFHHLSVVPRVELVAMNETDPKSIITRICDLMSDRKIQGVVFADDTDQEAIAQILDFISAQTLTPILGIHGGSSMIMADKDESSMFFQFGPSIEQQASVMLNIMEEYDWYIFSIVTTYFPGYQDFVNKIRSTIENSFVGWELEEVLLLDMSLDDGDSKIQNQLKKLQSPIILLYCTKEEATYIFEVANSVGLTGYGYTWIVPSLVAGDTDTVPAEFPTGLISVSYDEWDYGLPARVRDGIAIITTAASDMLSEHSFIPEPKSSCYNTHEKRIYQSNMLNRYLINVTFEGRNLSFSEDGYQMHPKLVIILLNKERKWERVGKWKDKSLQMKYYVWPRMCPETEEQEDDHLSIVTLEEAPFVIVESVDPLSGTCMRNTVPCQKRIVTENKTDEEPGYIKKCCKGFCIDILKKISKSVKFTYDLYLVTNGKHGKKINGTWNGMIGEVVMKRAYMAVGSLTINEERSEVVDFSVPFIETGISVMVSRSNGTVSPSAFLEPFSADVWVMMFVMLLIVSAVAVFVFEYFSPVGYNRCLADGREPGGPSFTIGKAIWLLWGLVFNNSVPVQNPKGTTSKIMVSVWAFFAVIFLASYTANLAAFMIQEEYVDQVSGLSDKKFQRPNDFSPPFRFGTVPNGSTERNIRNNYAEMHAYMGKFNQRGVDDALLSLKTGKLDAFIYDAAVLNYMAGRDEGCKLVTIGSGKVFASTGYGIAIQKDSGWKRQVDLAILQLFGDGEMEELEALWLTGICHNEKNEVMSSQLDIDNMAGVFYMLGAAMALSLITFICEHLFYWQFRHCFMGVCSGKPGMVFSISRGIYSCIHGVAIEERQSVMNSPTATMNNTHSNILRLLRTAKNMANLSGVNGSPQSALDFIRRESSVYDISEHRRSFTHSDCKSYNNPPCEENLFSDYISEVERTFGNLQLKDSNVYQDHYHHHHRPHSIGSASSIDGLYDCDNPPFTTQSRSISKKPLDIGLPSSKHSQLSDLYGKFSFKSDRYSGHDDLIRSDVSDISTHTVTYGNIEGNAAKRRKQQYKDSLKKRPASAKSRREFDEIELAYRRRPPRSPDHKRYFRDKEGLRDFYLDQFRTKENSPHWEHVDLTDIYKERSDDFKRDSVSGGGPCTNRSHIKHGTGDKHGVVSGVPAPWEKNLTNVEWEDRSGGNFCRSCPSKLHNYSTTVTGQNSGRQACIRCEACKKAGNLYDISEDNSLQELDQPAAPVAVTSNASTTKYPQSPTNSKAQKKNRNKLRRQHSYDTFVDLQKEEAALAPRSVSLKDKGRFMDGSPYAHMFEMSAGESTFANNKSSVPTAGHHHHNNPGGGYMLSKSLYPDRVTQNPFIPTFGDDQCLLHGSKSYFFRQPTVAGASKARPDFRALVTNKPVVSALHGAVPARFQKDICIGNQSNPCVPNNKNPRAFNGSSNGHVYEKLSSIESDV

[4] = Cytoprotective activity against glutamate/glycine-induced cell death in mouse L-M(TK-) cells assessed as increase in cell viability at 10 uM incubated for 30 mins followed by glutamate/glycine stimulation and measured after 6 hrs by LDH assay relative to control; assay type: functional; conditions: time 6.5 hrs
In short: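 Mouse L(tk-) fibroblasts stably carrying dexamethasone-inducible GluN1a and GluN2B vectors (1:5). Wells blocked with DMEM containing 1% BSA, then given test compound, at least triplicate, 30 min at 37 °C. Glutamate/glycine solution then added, 6 h at 37 °C. LDH in supernatant read with diaphorase/lactate/NAD+/iodonitrotetrazolium mix, 45 min at 37 °C, absorbance 485 nm. Buffer gave total LDH; (S)-ketamine 4 × 10^-5 mol/L was positive control.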

[5] = molecular target: Sigma intracellular receptor 2 (Homo sapiens, UniProt Q5BJF2); assay: Binding affinity to Sigma 2 receptor (unknown origin)
Sigma intracellular receptor 2 (Homo sapiens, UniProt Q5BJF2), sequence (Q5BJF2 whole entry): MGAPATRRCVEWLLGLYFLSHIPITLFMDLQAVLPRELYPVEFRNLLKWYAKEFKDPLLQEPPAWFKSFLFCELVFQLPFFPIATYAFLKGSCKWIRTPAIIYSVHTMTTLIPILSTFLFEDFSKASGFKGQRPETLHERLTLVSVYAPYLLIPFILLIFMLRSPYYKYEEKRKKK

[6] = Cytoprotective activity against glutamate/glycine-induced cell death in mouse L-M(TK-) cells assessed as increase in cell viability incubated for 30 mins followed by glutamate/glycine stimulation and measured after 6 hrs by LDH assay; assay type: functional, cell-based
In short: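 Mouse L(tk-) fibroblasts stably carrying dexamethasone-inducible GluN1a and GluN2B vectors (1:5 ratio). Cells preincubated with test compound in DMEM, at least in triplicate, 30 min at 37 °C. Then glutamate/glycine (each 20 µM, stock added) added and incubated 6 h at 37 °C. LDH released into the supernatant read at 485 nm after 45 min at 37 °C. Buffer in place of ligand gave total LDH. (S)-ketamine 4 × 10⁻⁵ mol/L was the positive control.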

[7] = molecular target: Glutamate receptor ionotropic, NMDA 2B (Rattus norvegicus) (UniProt Q00960); assay: Negative allosteric inhibition of rat GluN2B expressed in Oocytes co-expressing GluN1a at 10 uM at -70 mV holding potential by two electrode voltage-clamp assay relative to control; conditions: filed as negative allosteric modulator
Glutamate receptor ionotropic, NMDA 2B (Rattus norvegicus), sequence (Q00960 whole entry, looked up): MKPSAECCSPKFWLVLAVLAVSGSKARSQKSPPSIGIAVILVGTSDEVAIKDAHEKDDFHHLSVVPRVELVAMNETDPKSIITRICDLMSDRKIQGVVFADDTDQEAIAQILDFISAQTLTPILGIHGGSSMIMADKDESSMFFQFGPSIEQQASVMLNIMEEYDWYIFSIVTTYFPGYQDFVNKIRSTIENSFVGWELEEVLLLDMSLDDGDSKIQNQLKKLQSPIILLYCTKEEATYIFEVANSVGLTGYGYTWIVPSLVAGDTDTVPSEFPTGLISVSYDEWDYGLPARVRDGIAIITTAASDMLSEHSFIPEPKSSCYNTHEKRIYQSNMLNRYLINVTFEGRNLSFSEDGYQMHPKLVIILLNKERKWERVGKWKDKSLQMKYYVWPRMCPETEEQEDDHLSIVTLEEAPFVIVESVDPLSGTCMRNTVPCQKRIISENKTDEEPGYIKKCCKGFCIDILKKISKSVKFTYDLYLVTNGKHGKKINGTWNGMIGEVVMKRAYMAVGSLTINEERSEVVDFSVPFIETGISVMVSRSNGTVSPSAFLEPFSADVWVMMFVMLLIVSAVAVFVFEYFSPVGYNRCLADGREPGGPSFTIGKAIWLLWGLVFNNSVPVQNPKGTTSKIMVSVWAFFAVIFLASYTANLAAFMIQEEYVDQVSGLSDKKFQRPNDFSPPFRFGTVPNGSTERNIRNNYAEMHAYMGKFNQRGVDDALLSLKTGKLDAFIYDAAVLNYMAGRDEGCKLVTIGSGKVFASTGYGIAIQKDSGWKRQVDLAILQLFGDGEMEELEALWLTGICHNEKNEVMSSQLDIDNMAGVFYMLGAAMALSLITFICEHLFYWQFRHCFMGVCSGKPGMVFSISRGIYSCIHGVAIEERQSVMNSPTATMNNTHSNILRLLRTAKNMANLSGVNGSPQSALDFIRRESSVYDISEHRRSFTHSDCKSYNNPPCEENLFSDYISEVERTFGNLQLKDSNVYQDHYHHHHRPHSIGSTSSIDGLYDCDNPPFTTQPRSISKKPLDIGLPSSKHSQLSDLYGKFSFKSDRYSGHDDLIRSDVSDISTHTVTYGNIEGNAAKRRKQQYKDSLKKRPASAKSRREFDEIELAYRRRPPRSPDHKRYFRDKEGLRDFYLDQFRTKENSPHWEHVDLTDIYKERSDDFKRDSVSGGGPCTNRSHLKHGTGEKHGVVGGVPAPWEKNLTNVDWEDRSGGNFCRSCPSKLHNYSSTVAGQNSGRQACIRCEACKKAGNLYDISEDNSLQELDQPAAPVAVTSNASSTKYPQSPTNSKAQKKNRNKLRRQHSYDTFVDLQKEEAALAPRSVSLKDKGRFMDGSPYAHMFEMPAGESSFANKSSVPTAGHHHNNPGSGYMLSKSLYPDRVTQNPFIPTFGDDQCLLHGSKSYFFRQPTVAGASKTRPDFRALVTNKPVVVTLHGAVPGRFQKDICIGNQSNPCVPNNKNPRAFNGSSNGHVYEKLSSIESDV

[8] = molecular target: Glutamate receptor ionotropic, NMDA 2B (Rattus norvegicus) (UniProt Q00960); assay: Negative allosteric inhibition of rat GluN2B expressed in Oocytes co-expressing GluN1a at 1 uM at -70 mV holding potential by two electrode voltage-clamp assay relative to control; conditions: filed as negative allosteric modulator

Ki [5]	inhibition [7]	inhibition [8]	Compound	Ki [1]	Ki [2]	Ki [3]	Activity [4]	IC50 [6]
–	–	–	c1ccc(C2CCN(C3CCc4ccccc4C3)CC2)cc1 (centres undefined)	0.0029 µM	0.0019 µM	0.0084 µM	–	–
–	–	–	c1ccc(CCCCNC2CCc3ccccc3C2)cc1 (centres undefined)	0.05 µM	0.046 µM	0.266 µM	–	–
–	–	–	c1ccc(CC2CCN(C3Cc4ccccc4C3)CC2)cc1	0.028 µM	0.051 µM	0.0032 µM	7%	–
–	–	–	c1ccc(CC2CCN(C3CCc4ccccc4C3)CC2)cc1 (centres undefined)	0.0021 µM	0.006 µM	0.008 µM	–	–
> 10 µM	–	–	Oc1ccc2c(c1)CCN(CCCCc1ccccc1)CC2O (centres undefined)	–	–	–	–	–
–	–	–	c1ccc(CCCNC2Cc3ccccc3C2)cc1	0.038 µM	0.058 µM	0.117 µM	31%	–
–	–	–	c1ccc(CNC2CCc3ccccc3C2)cc1 (centres undefined)	0.065 µM	0.285 µM	4 µM	–	–
–	60%	8%	c1ccc(CCCCN2CCCc3ccccc3CC2)cc1	0.05 µM	0.022 µM	0.032 µM	–	0.89 µM
–	–	–	c1ccc(CCNC2CCc3ccccc3C2)cc1 (centres undefined)	0.07 µM	0.051 µM	0.237 µM	–	–
–	–	–	c1ccc(C2CCN(C3Cc4ccccc4C3)CC2)cc1	0.025 µM	0.044 µM	0.0045 µM	–	–
–	–	–	c1ccc(CCCCNC2Cc3ccccc3C2)cc1	0.15 µM	0.031 µM	0.066 µM	–	–
–	–	–	c1ccc(CCCNC2CCc3ccccc3C2)cc1 (centres undefined)	0.029 µM	0.059 µM	0.163 µM	30%	–
–	–	–	c1ccc(CCCN2CCCc3ccccc3CC2)cc1	0.178 µM	0.017 µM	0.036 µM	–	7.8 µM
–	–	–	c1ccc(CCCNC2CCc3ccccc3CC2)cc1	–	–	–	29%	–
–	–	–	c1ccc(CCNC2Cc3ccccc3C2)cc1	0.694 µM	0.168 µM	0.455 µM	–	–
–	–	–	CC(C(O)c1ccc(O)cc1)N1CCC(Cc2ccccc2)CC1 (centres undefined) [IFENPRODIL]	–	–	–	–	0.59 µM
